# Source: ChEMBL document CHEMBL5058577, “EUbOPEN Chemogenomics Library 2 (Multiplex)” (2022)
# Test system: U2OS
# Assay: Multiplex assay against U2OS
# Format: toxicity, cell-based
# Conditions: human
# Summary of the method: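 Per cents of healthy-nucleus cells form the tubulin, mitochondrial-mass and membrane-permeability phenotype values. Live cells were stained at seeding with Hoechst33342, BioTracker Green Microtubule Cytoskeleton Dye, MitoTracker Red and Annexin V Alexa Fluor 680. After compound addition they were imaged on a CQ1 microscope at 37°C and 5% CO2, and CellPathfinder machine-learning gating split them into Hoechst high-intensity objects or normal cells, normal cells into healthy, pyknosed or fragmented nuclei, and pyknosed cells into mitotic or apoptotic.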
# [1] = 12 h, 1 µM, compound concentration 1 uM, replicate 1
# [2] = 12 h, 1 µM, compound concentration 1 uM, replicate 2
# [3] = 12 h, 10 µM, compound concentration 10 uM, replicate 1
# [4] = 12 h, 10 µM, compound concentration 10 uM, replicate 2
# [5] = 24 h, 1 µM, compound concentration 1 uM, replicate 1
# [6] = 24 h, 1 µM, compound concentration 1 uM, replicate 2
# [7] = 24 h, 10 µM, compound concentration 10 uM, replicate 1
# [8] = 24 h, 10 µM, compound concentration 10 uM, replicate 2
# [9] = 48 h, 1 µM, compound concentration 1 uM, replicate 1
# [10] = 48 h, 1 µM, compound concentration 1 uM, replicate 2
# [11] = 48 h, 10 µM, compound concentration 10 uM, replicate 1
# [12] = 48 h, 10 µM, compound concentration 10 uM, replicate 2
compound,measurement,setting,value
c1cc(OCCCN2CCCCC2)ccc1CN1CCCCC1 [JNJ-5207852],Population Apoptotic (%),[1],76%
same,Population Fragmented Nuclei (%),[1],29%
same,Population Healthy Nuclei (%),[1],65%
same,Population Hoechst High Intensity Objects (%),[1],2%
same,Population Membrane Permeable-Phenotype (%),[1],5%
same,Population Mitochondria Different-Phenotype (%),[1],3%
same,Population Mitotic Cells (%),[1],23%
same,Population Normal (%),[1],97%
same,Population Pyknosed Nuclei (%),[1],5%
same,Population Tubulin-Different-Phenotype (%),[1],3%
same,Total Cell Count,[1],253
same,Population Apoptotic (%),[2],58%
same,Population Fragmented Nuclei (%),[2],25%
same,Population Healthy Nuclei (%),[2],62%
same,Population Hoechst High Intensity Objects (%),[2],0%
same,Population Membrane Permeable-Phenotype (%),[2],7%
same,Population Mitotic Cells (%),[2],41%
same,Population Normal (%),[2],99%
same,Population Pyknosed Nuclei (%),[2],11%
same,Total Cell Count,[2],106
same,Population Apoptotic (%),[3],73%
same,Population Fragmented Nuclei (%),[3],34%
same,Population Healthy Nuclei (%),[3],57%
same,Population Hoechst High Intensity Objects (%),[3],2%
same,Population Membrane Permeable-Phenotype (%),[3],5%
same,Population Mitochondria Different-Phenotype (%),[3],3%
same,Population Mitotic Cells (%),[3],26%
same,Population Normal (%),[3],97%
same,Population Pyknosed Nuclei (%),[3],8%
same,Population Tubulin-Different-Phenotype (%),[3],3%
same,Total Cell Count,[3],228
same,Population Apoptotic (%),[4],85%
same,Population Fragmented Nuclei (%),[4],13%
same,Population Healthy Nuclei (%),[4],80%
same,Population Hoechst High Intensity Objects (%),[4],4%
same,Population Membrane Permeable-Phenotype (%),[4],7%
same,Population Mitochondria Different-Phenotype (%),[4],9%
same,Population Mitotic Cells (%),[4],14%
same,Population Normal (%),[4],95%
same,Population Pyknosed Nuclei (%),[4],6%
same,Population Tubulin-Different-Phenotype (%),[4],6%
same,Total Cell Count,[4],120
same,Population Apoptotic (%),[5],84%
same,Population Fragmented Nuclei (%),[5],25%
same,Population Healthy Nuclei (%),[5],65%
same,Population Hoechst High Intensity Objects (%),[5],1%
same,Population Membrane Permeable-Phenotype (%),[5],3%
same,Population Mitochondria Different-Phenotype (%),[5],2%
same,Population Mitotic Cells (%),[5],16%
same,Population Normal (%),[5],98%
same,Population Pyknosed Nuclei (%),[5],8%
same,Population Tubulin-Different-Phenotype (%),[5],2%
same,Total Cell Count,[5],287
same,Population Apoptotic (%),[6],66%
same,Population Fragmented Nuclei (%),[6],21%
same,Population Healthy Nuclei (%),[6],68%
same,Population Hoechst High Intensity Objects (%),[6],0%
same,Population Membrane Permeable-Phenotype (%),[6],4%
same,Population Mitotic Cells (%),[6],33%
same,Population Normal (%),[6],100%
same,Population Pyknosed Nuclei (%),[6],10%
same,Population Tubulin-Different-Phenotype (%),[6],4%
same,Total Cell Count,[6],119
same,Population Apoptotic (%),[7],82%
same,Population Fragmented Nuclei (%),[7],28%
same,Population Healthy Nuclei (%),[7],62%
same,Population Hoechst High Intensity Objects (%),[7],1%
same,Population Membrane Permeable-Phenotype (%),[7],4%
same,Population Mitochondria Different-Phenotype (%),[7],3%
same,Population Mitotic Cells (%),[7],17%
same,Population Normal (%),[7],98%
same,Population Pyknosed Nuclei (%),[7],8%
same,Population Tubulin-Different-Phenotype (%),[7],3%
same,Total Cell Count,[7],271
same,Population Apoptotic (%),[8],84%
same,Population Fragmented Nuclei (%),[8],10%
same,Population Healthy Nuclei (%),[8],80%
same,Population Membrane Permeable-Phenotype (%),[8],8%
same,Population Mitochondria Different-Phenotype (%),[8],5%
same,Population Mitotic Cells (%),[8],15%
same,Population Tubulin-Different-Phenotype (%),[8],8%
same,Total Cell Count,[8],157
same,Population Apoptotic (%),[9],82%
same,Population Fragmented Nuclei (%),[9],21%
same,Population Healthy Nuclei (%),[9],69%
same,Population Hoechst High Intensity Objects (%),[9],2%
same,Population Membrane Permeable-Phenotype (%),[9],4%
same,Population Mitochondria Different-Phenotype (%),[9],2%
same,Population Mitotic Cells (%),[9],17%
same,Population Normal (%),[9],97%
same,Population Pyknosed Nuclei (%),[9],8%
same,Population Tubulin-Different-Phenotype (%),[9],4%
same,Total Cell Count,[9],400
same,Population Apoptotic (%),[10],76%
same,Population Fragmented Nuclei (%),[10],19%
same,Population Healthy Nuclei (%),[10],71%
same,Population Hoechst High Intensity Objects (%),[10],3%
same,Population Membrane Permeable-Phenotype (%),[10],9%
same,Population Mitochondria Different-Phenotype (%),[10],4%
same,Population Mitotic Cells (%),[10],23%
same,Population Normal (%),[10],96%
same,Population Tubulin-Different-Phenotype (%),[10],3%
same,Total Cell Count,[10],152
same,Population Apoptotic (%),[11],86%
same,Population Fragmented Nuclei (%),[11],22%
same,Population Healthy Nuclei (%),[11],70%
same,Population Hoechst High Intensity Objects (%),[11],2%
same,Population Membrane Permeable-Phenotype (%),[11],7%
same,Population Mitochondria Different-Phenotype (%),[11],3%
same,Population Mitotic Cells (%),[11],13%
same,Population Normal (%),[11],97%
same,Population Pyknosed Nuclei (%),[11],6%
same,Population Tubulin-Different-Phenotype (%),[11],5%
same,Total Cell Count,[11],345
same,Population Apoptotic (%),[12],93%
same,Population Fragmented Nuclei (%),[12],14%
same,Population Healthy Nuclei (%),[12],78%
same,Population Hoechst High Intensity Objects (%),[12],1%
same,Population Membrane Permeable-Phenotype (%),[12],6%
same,Population Mitochondria Different-Phenotype (%),[12],2%
same,Population Mitotic Cells (%),[12],6%
same,Population Normal (%),[12],98%
same,Population Tubulin-Different-Phenotype (%),[12],4%
same,Total Cell Count,[12],245
